# Assay outcomes deposited in PubChem BioAssay by The Scripps Research Institute Molecular Screening Center.
# PAFAH1B3 FP inh: PAFAH1B3 enzyme inhibitors, primary screen, biochemical, fluorescence polarization, human | Platelet-activating factor acetylhydrolase IB subunit alpha1 (Homo sapiens), Q15102 | recombinant PAFAH1B3, FP-rhodamine probe | inhibition, % at 3.39 µM | hit rate 0.28% among 340,000;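 active = inhibition above the screen-wide average of all tested compounds plus 3 SD, cut at about 25% in these data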;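 also: 0% = enzyme with DMSO only and 100% = wells lacking PAFAH1B3 protein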
# ASAP1 GAP inh: inhibitors of human ASAP1 ArfGAP activity, primary screen, biochemical, fluorescence polarization; Arf-GAP with SH3 domain, ANK repeat and PH domain-containing protein 1 (Homo sapiens), …; inhibition, % at 16.5 µM; hit rate 0.19% among 360,000; ASAP1-stimulated ARF1 GTP hydrolysis, GDP FP detection; in the data active = inhibition above about 25%;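 also: 0% = vehicle with enzyme and substrate and 100% = no enzyme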
# Target sequence (Q9ULH1 325-724 limits assumed): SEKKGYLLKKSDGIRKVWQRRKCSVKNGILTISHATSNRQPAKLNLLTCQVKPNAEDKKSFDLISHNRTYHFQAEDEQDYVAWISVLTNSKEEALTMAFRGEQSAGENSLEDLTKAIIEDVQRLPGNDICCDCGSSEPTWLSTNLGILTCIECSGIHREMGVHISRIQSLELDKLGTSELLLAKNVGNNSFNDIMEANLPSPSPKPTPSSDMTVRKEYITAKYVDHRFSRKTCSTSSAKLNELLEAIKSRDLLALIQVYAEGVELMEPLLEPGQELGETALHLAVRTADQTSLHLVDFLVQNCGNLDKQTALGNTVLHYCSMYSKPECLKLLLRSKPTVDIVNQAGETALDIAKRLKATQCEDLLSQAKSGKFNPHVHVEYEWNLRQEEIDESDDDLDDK
# pPAFAH FP inh: pPAFAH enzyme inhibitors, primary screen, biochemical, fluorescence polarization, human | AID 463082, 2010 | Platelet-activating factor acetylhydrolase (Homo sapiens), Q13093 | recombinant pPAFAH, FP-rhodamine probe fluorescence polarization | inhibition, % at 3.39 µM | hit rate 1.5% among 330,000;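 active = inhibition above the mean inhibition across the screen plus 3 SD, cut at about 25% in these data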;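 also: inhibitors block binding of the rhodamine activity-based probe so polarization drops; 0% = enzyme with DMSO and 100% = wells lacking pPAFAH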
# PAFAH1B2 FP inh: PAFAH1B2 enzyme inhibitors, primary screen, biochemical, fluorescence polarization, human | recombinant PAFAH1B2, FP-rhodamine activity probe | hit rate 1.2% among 340,000 | Platelet-activating factor acetylhydrolase IB subunit alpha2 (Homo sapiens), P68402 | AID 492953, 2010 | inhibition, % at 3.39 µM;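 active = inhibition above the mean of all tested compounds plus 3 SD, cut at about 24% in these data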;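 also: 0% = enzyme with DMSO and 100% = wells lacking PAFAH1B2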
# ARFGAP1 inhibitor: inhibitors of rat ARFGAP1 GAP activity, primary screen, biochemical, fluorescence polarization, GDP tracer; inhibition, % at 16.5 µM; hit rate 0.26% among 360,000; ADP-ribosylation factor GTPase-activating protein 1 (Rattus norvegicus), Q62848; Arfgap1-stimulated ARF1 GTP hydrolysis, GDP FP detection; AID 651572, 2012;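 active = inhibition above a per-plate limit, mean inhibition of low control wells plus 3 SD, cut at about 25% in these data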;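 also: 0% = DMSO wells with enzyme and 100% = wells lacking Arfgap1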
# Target sequence (Q62848 1-136 limits assumed): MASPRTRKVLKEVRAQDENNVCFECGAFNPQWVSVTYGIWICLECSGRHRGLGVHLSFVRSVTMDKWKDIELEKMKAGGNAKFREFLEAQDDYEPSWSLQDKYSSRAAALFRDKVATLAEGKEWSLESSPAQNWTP
#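 Material: rat Arfgap1 GAP domain (His6, aa 1-136), purified enzyme. Also added: human ARF1(Δ1-17)-GTP substrate. Compound dosing: 16.5 µM single point, 1.26% DMSO. Timing: enzyme reaction 120 min at 25 °C after 20 min preincubation. Signal: GDP detection by fluorescence polarization. Read-out basis: percent inhibition of GAP-stimulated GDP formation, scaled between DMSO and no-Arfgap1 medians.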
# PAFAH2 inh: PAFAH2 enzyme inhibitors, primary screen, biochemical, fluorescence polarization, human. Platelet-activating factor acetylhydrolase 2, cytoplasmic (Homo sapiens), Q99487. recombinant PAFAH2, FP-rhodamine activity probe. inhibition, % at 3.39 µM. hit rate 0.99% among 340,000. AID 492956, 2010;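 active = inhibition above the mean over all tested compounds plus 3 SD, cut at about 30% in these data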;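 also: inhibitors block probe labeling of enzyme so polarization drops; 0% = enzyme with DMSO and 100% = wells lacking PAFAH2 protein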
# The depositor's hits bear a star; . = not tested or not shown. Sampled rows, rich in hits. Any-hit rate of the full collection: about 2.7%.
SMILES,PAFAH1B3 FP inh,ASAP1 GAP inh,pPAFAH FP inh,PAFAH1B2 FP inh,ARFGAP1 inhibitor,PAFAH2 inh
N/C(=N\OC(=O)c1ccc(Cl)cc1Cl)c1ccccc1,3,-6,-7,12,-15,-5
CCOC(=O)C(NC(=O)c1ccccc1)=C(C)C,5,15,3,2,1,5
O=C1C=C(NCc2ccccc2)c2ccccc2C1=O,60*,6,.,27*,-5,53*
COc1ccc(NS(=O)(=O)c2cccc(C(=O)NNC(=O)CNC(=O)c3ccco3)c2)cc1,2,-5,11,2,-4,-2
O=C(NC(Nc1nc2ccc([N+](=O)[O-])cc2s1)(C(F)(F)F)C(F)(F)F)c1ccccc1Cl,-3,1,33*,-5,-2,2
c1ccc(CC(Nc2cccnc2)c2ccccc2)cc1 (stereo not given),.,13,.,.,23,.
Cc1ccc(-c2c3c([nH]c(=S)c2C#N)CCCC3)o1,8,-7,25*,6,-3,17
CCCCN1CC(COc2ccc(OC)cc2)OCCS1(=O)=O (stereo not given),.,3,.,.,-2,.
S=c1[nH]nc(-c2ccccc2Cl)n1Cc1ccccc1,-2,-8,8,27*,-11,2
COc1ccc(S(=O)(=O)/N=C2/NC(=O)/C(=C/c3ccco3)S2)cc1,19,-4,32*,-2,-22,28
CC(N=Cc1cc([N+](=O)[O-])ccc1O)c1ccccc1 (stereo not given),13,0,-4,2,-4,13
O=C(COC(=O)Cc1ccc(Br)cc1)NC12CC3CC(CC(C3)C1)C2,14,-2,26*,38*,5,4
CCOc1ccc(S(=O)(=O)Nc2nc3ccccc3nc2Nc2ccc(N3CCOCC3)cc2)cc1,5,6,33*,8,-1,19
N#Cc1cnc2nc1NCCCCCCC2,.,-2,.,.,2,.
O=C(CSc1ccc2ccccc2c1)NCc1cccs1,4,-1,-5,26*,3,-2
Cc1ccc(S(=O)(=O)Nc2ccc(Cl)cc2C(=O)c2ccc(F)cc2)cc1,5,-7,5,43*,8,5
CCN(CC(=O)NCc1cccs1)C(=O)CCCOc1ccc(C(C)(C)C)cc1,1,0,16,25*,-8,-5
COc1ccccc1N1C(=O)c2ccc(C(=O)Nc3ccccc3O)cc2C1=O,3,-13,1,2,-2,2
OC(c1ccc(F)cc1)(C1CCCCC1)C(CN1CCOCC1)c1ccccc1 (stereo not given),11,-6,7,35*,-9,1
O=C(NCc1ccccc1)c1cc(C2COCCN2S(=O)(=O)c2ccccc2)on1 (stereo not given),.,-6,.,.,-1,.
CCOC(=O)c1c(NC(=O)CSc2nnc(C)c(=O)[nH]2)sc2c1CCCC2,3,-7,27*,68*,-9,3
COc1ccc(NS(=O)(=O)c2cccc(C(=O)NN=Cc3ccc(OC)c(O)c3)c2)cc1,15,7,32*,13,1,2
Cc1ccc(NC(=O)COC(=O)CCc2ccc(S(=O)(=O)N3CCOCC3)cc2)cc1C,-3,-5,6,4,8,4
COc1ccc(CNC(=O)CC23CC4CC(CC(C4)C2)C3)cc1,3,-12,0,9,12,2
CN(CC(=O)Nc1ccc(Cl)c(Cl)c1)C1CCCCC1,-7,3,.,8,6,0
SMILES,PAFAH1B3 FP inh,ASAP1 GAP inh,pPAFAH FP inh,PAFAH1B2 FP inh,ARFGAP1 inhibitor,PAFAH2 inh
O=C(O)CCCC[n+]1ccccc1,.,-9,.,.,11,.
O=C1CSC(c2ccc([N+](=O)[O-])cc2)N1C1CCCCC1 (stereo not given),1,18,-1,27*,-21,4
OCC1OC(C(N=Nc2ccccc2)=NNc2ccccc2)C(O)C1O (stereo not given),.,7,.,.,11,.
CCCCC[C@@H]1C=C(C(=O)O)[C@H](c2cccc(C)c2)N1S(=O)(=O)c1ccc(C)cc1,5,-6,1,5,-9,11
COc1ccc(Cn2cc(CN3[C@@H](c4ccccc4)COc4cc(Br)ccc4S3(=O)=O)nn2)cc1,.,-1,.,.,9,.
CN(C)c1ccc2c(c1)C(=NO)c1ccccc1-2,7,.,.,4,.,0
COc1cc(C(=O)O[C@H]2CC(C)=CC[C@@]3(C)CC[C@@](O)(C(C)C)[C@H]23)ccc1O,-3,14,6,34*,3,1
C=CCN1C(=O)c2n[nH]c(COC)c2C1c1ccc(F)cc1 (stereo not given),.,3,.,.,10,.
CCOC(=O)C1CCCN(C(=O)COc2ccc(S(=O)(=O)N(CC)c3ccccc3)cc2)C1 (stereo not given),8,-15,34*,-2,8,1
COc1ccccc1NS(=O)(=O)c1ccc(NC(C)=O)cc1,-3,5,4,1,-10,-1
COc1cc(/C=N/NC(=O)c2ccc(COc3cc(C)ccc3C(C)C)cc2)cc(OC)c1O,7,2,7,0,-5,-11
N/C(Cc1ccc(Cl)cc1)=N\OC(=O)c1cccc2ccccc12,0,8,7,-1,-1,19
Cc1noc(C)c1N=Nc1ccc(Br)cc1C(=O)O,-1,4,3,0,10,-8
CCn1nc(C)c(Br)c1-c1nc(CS(=O)(=O)c2ccc(F)cc2)no1,9,-7,-3,10,-15,4
COc1ccccc1C/C(N)=N/OC(=O)c1ccc(C)c([N+](=O)[O-])c1,5,4,6,2,0,24
Cc1ccccc1C(=O)OCn1nnc2ccccc2c1=O,3,-9,7,7,-3,9
